# Apaf-1 act = activates human Apaf-1 apoptosome | AID 489031 | O14727 | 0.31% of 330,000 active | activity change, negative = activation, % at 20 µM | Apaf-1 apoptosome caspase-3 activation, DEVD-Rh110 fluorescence; stronger effect = lower value;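 active means activity change at or below -40% at 20 µM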
#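 Material: biochemical Apaf-1 apoptosome reconstitution; Medium: 20 mM HEPES buffer, pH 7.5, containing CHAPS and BSA; Reagent: dATP, cytochrome c, and (Z-DEVD)2-Rh110 caspase-3 substrate; Times: 30 min preincubation, 50 min reaction, room temperature; Signal: Rh110 fluorescence, excitation 480 nm, emission 540 nm; Measure: Caspase-3 activity via Apaf-1.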
# Rh110 act interf = interferes with Rh110 fluorescence, flagging false Apaf-1 activators; shares compounds with Apaf-1 act; Rh110 fluorescence interference, quenched caspase reaction, Ex480/Em540; fluorescence interference (activity change), % at 20 µM, hits read low; 980 tested, under 10 active;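 active means mean activity change at or below -40% when tested at 20 µM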
# Apaf-1 act conf = Apaf-1 (human) activation, single-dose confirmed. activity change, negative = activation, % at 20 µM. 5% of 980 active. reconstituted apoptosome caspase-3 activity, DEVD-Rh110 fluorescence; stronger effect = lower value. shares compounds with Apaf-1 act;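 active means mean activity change at or below -40%, meaning activation of 40% or more, at 20 µM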
# Apaf1 act interf = Apaf-1 activator counter-screen fluorescence artifact; AID 588592; 55 tested, under 10 active; fluorescence interference counterscreen, Apaf-1 activator assay; shares compounds with Apaf-1 act; EC50, µM; call rule not given here
# * = called active by the depositor; x = no result shown. Not all results are given here.
SMILES,Apaf-1 act,Rh110 act interf,Apaf-1 act conf,others
S=c1nc[nH]c2nc[nH]c12,2.3,x,x,
CCCCCCCCCCOC(=O)Cn1c(COc2ccc(Cl)cc2)[n+](C)c2ccccc21,84.5,x,x,
C=CCn1c(NC(=O)c2ccc(Br)o2)c(S(=O)(=O)c2ccccc2)c2nc3ccccc3nc21,62.8,x,x,
Cc1cccc(N(Cc2ccccc2)C(=O)C2CCN(C(=O)c3ccccc3C)CC2)c1,48.5,x,x,
Cc1oc2c(c1C(=O)O)C(=O)c1ccccc1C2=O,79.5,x,x,
COC(=O)c1ccccc1-c1ccc(C(c2c(C)[nH][nH]c2=O)c2c(C)[nH][nH]c2=O)o1,79.2,x,x,
C#CCOCCOCCOCCNc1nc(N2CCN(C(=O)CCCCCCCCCCNC(=O)[C@H](CCCCN)n3cc(C)nn3)CC2)nc(N2CCN(C(=O)CCCCCCCCCCNC(=O)[C@H](CCCCN)n3cc(CCCC(=O)O)nn3)CC2)n1,62.7,x,x,
Cc1cc(C(=O)NC(=S)Nc2cccc(C(=O)O)c2C)ccc1[N+](=O)[O-],-53.7*,-0.4,10.8,
O=c1[nH]nc(CNc2ccc(O)cc2)c2ccccc12,94.5,x,x,
Cc1ccc(O)c([C@H](CCN(C(C)C)C(C)C)c2ccccc2)c1,0.8,x,x,
CCCCCCCCCCOC(=O)Cn1c(COc2ccc(OC)cc2)[n+](C)c2ccccc21,72.4,x,x,
CCOc1ccc(CCNC(=O)c2ccc3c(=O)[nH]c4c(C(=O)NC(C)C)sc(=S)n4c3c2)cc1,-515.0*,-8.3,16.0,
O=C(c1ccc(-c2cccc(C(F)(F)F)c2)o1)N1CCCC(C(F)(F)F)C1 (centres undefined),42.8,x,x,
CN(C)CCn1c2c(c(SCC(=O)Nc3ccc4c(c3)OCCO4)nc1=O)CCCC2,-62.2*,-6.1,5.1,
CC(C)(C)OC(=O)[C@H](Cc1ccccc1)NC(=O)c1nc[nH]c1C(=O)N[C@@H](CCCCN)C(=O)OC(C)(C)C,50.9,x,x,
Cc1ccc(NC2=C(NCCO)C(=O)c3ccccc3C2=O)cc1,78.1,x,x,
CCNC(=S)SCCOc1ccc(C)cc1,-127.3*,11.9,19.5,
CCOC(=O)C1CCN(C(=O)c2ccc3c(c2)NC(=O)/C(=C\c2cccc(C)c2)S3)CC1,40.0,x,x,
CC[C@@H](C)[C@@H]1CN([C@@H](C)CN2CCC[C@H]2CN2C(N)=NC[C@@H]2Cc2ccccc2)C(=N)N1CCc1ccc(Cl)c(Cl)c1,70.7,x,x,
O=C1Nc2ccc(S(=O)(=O)NCc3ccco3)c3cccc1c23,49.5,x,x,
Cc1ccc(Sc2cc(Cl)nc(N)n2)cc1,-386.6*,19.1,8.4,
COc1ccc(-n2c(N)c(C(=O)NCC3CCCO3)c3nc4ccccc4nc32)c(OC)c1 (centres undefined),65.8,x,x,
CCOc1cc(NCc2ccccc2)c2ncn(C(C)C)c2c1,41.7,x,x,
CC(=O)N1CCn2c3c(c(=O)c4cc(C)ccc42)CCC31 (centres undefined),73.1,x,x,
C/C(CCN1CCc2nc(-c3ccccc3)c(-c3ccccc3)cc2C1)=N\OC[C@@H](C)[C@H](OCc1ccccc1)C(C)C,46.7,x,x,
SMILES,Apaf-1 act,Rh110 act interf,Apaf-1 act conf,others
C#CCOCCOCCOCCNc1nc(N2CCN(C(=O)CCCCCCCCCCNC(=O)Cn3cc(CCCCCN)nn3)CC2)nc(N2CCN(C(=O)CCCCCCCCCCNC(=O)Cn3cc(CCCCCN)nn3)CC2)n1,65.0,x,x,
CC(=O)O[C@]1(C(C)=O)CC[C@H]2[C@@H]3C[C@H](C)C4=CC(=O)CC[C@]4(C)[C@H]3CC[C@@]21C,17.8,x,x,
Cc1nc2c(=O)[nH]c(=S)n(C)c2nc1C,-262.5*,8.6,17.3,
Cc1cc(C(=O)N/N=C/c2c(C)[nH]n(-c3ccccc3)c2=O)n[nH]1,76.7,x,x,
CCC1CCCCN1C(=O)COc1ccc(N(C)S(=O)(=O)c2ccc(C)cc2)cc1 (centres undefined),50.9,x,x,
COC(=O)c1ccc(NC(=O)c2ccc(NC(=O)c3ccco3)cc2)cc1,43.8,x,x,
CC(/C=C\c1cccnc1)=C/C(=O)O,-84.3*,-1.5,-46.2*,Apaf1 act interf=>100
CSc1ccccc1NC(=O)c1cc(-c2ccc3c(c2)OCO3)on1,-196.6*,9.9,7.7,
COc1cc2c(cc1NC(=O)C(C)N1CCN(S(=O)(=O)c3ccc(C)c(C)c3)CC1)oc1ccccc12 (centres undefined),-578.4*,13.6,12.8,
NC(=O)C1(N2CCCCC2)CCN(C(=S)Nc2cccc(Cl)c2)CC1,-43.3*,1.5,14.3,
O=C(Nc1ccccc1)Nc1ccc(O)c2ccccc12,44.0,x,x,
CC(C)(C)NC(=O)CC1C(=O)NCCN1Cc1c(F)cccc1Cl (centres undefined),-40.7*,1.1,6.7,
COc1ccccc1-c1ccc(=O)n(CC(=O)NCC2CCCO2)n1 (centres undefined),-50.0*,-1.0,6.9,
Cc1[nH]c2ccc(CNS(=O)(=O)c3ccc(S(=O)(=O)N4CCOCC4)cc3)cc2c1C,-48.2*,13.7,16.0,
CC(C)N=c1cc2n(-c3ccc(Cl)cc3)c3ccccc3nc-2cc1Nc1ccc(Cl)cc1,68.2,x,x,
CN(Cc1ccc(F)cc1)Cc1nc(CCc2ccccc2)no1,-142.6*,1.4,10.3,
COC(=O)CCC(=O)OC1(C)C(=O)C2=CN(C3CC3)C(c3ccc(OC)cc3)=CC2=C(Br)C1=O (centres undefined),61.3,x,x,
O=C1C(=O)N(CCN2CCOCC2)C(c2ccccc2)/C1=C(\O)c1ccc2c(c1)OCCO2 (centres undefined),50.3,x,x,
Cc1c(/C(O)=C2/C(=O)C(=O)N(CCN3CCOCC3)C2c2cccs2)cnn1-c1ccccc1 (centres undefined),-424.1*,16.7,15.6,
CC1CCN(C(=O)CSc2nnc(Cn3c(=O)sc4ccccc43)n2C)CC1,42.6,x,x,
Cc1cccc(/C=N/NC(=O)C(C)Nc2cccc3ccccc23)n1 (centres undefined),90.9,x,x,
CN(C)CCCNc1cc(O)c2ncccc2c1,77.5,x,x,
CCc1cccc2c(C#N)cn(CCOc3ccccc3OC)c12,-104.0*,2.9,16.9,
CC(C)COCC(CN(Cc1ccccc1)c1ccccc1)N1CCCC1 (centres undefined),48.6,x,x,
C=CCn1c(N)c(C(=O)Nc2cccc(C)c2)c2nc3ccccc3nc21,47.5,x,x,
SMILES,Apaf-1 act,Rh110 act interf,Apaf-1 act conf,others
O=C(O)c1ccc(NC2=C(n3nnc4ccccc43)C(=O)c3ccccc3C2=O)cc1,73.1,x,x,
S=C(NCCc1ccc(Cl)cc1)NCc1ccco1,-154.0*,2.8,14.7,
CCOc1ccccc1OCCC(=O)NNC(=O)Cn1nc(C)cc1C,-81.5*,5.4,9.4,
Cc1cc2cc(CNC(=O)Nc3cccc(Cl)c3)ccc2n1C,48.7,x,x,
Cc1nn(Cc2c(F)c(F)c(F)c(F)c2F)c(C)c1NC(=O)c1ccc(COc2ccc(Cl)cc2Cl)o1,46.3,x,x,
COc1cccc(-c2[nH]nc3c2C(c2ccsc2)C(C#N)=C(N)O3)c1 (centres undefined),60.0,x,x,
O=C(N/N=C/c1ccc(-c2ccccc2[N+](=O)[O-])o1)c1cccnc1,78.8,x,x,
CCSc1ccc2c(c1)N(CCCN1CCN(C)CC1)c1ccccc1S2,56.8,x,x,
O=C(C[C@H]1C[C@H](C(=O)N2CCCCC2)[C@@]2(CCc3ccccc3)c3[nH]c4ccc(Cl)cc4c3CCN2C1=O)NCCCn1ccnc1,60.6,x,x,
CCOC(=O)C1CCN(C(=O)Nc2ccc3nc(-c4ccco4)c(-c4ccco4)nc3c2)CC1,69.8,x,x,
CCN1C(=NCCc2ccccn2)N[C@@H](c2cccc(C(F)(F)F)c2)C(C(=O)OC)=C1C,-114.4*,12.7,9.1,
O=C(NC1=C(NC2CCS(=O)(=O)C2)C(=O)c2ccccc2C1=O)c1ccccc1 (centres undefined),88.1,x,x,
CCCCOc1cc(C(=O)OCCN(CC)CC)ccc1N,2.8,x,x,
CCN(CC(=O)Nc1ccc2c(c1)OCCO2)S(=O)(=O)c1ccc(C)cc1,-77.8*,-6.1,11.1,

# Assay outcomes: PubChem BioAssay, Sanford-Burnham Center for Chemical Genomics
